How the values were obtained:
[1] = target: T1, Endothelin receptor type B (Homo sapiens, UniProt P24530); experiment: Tested for antagonistic activity against Endothelin B receptor in the humans (CHO expressed).; format: functional
T1 sequence (P24530 whole entry): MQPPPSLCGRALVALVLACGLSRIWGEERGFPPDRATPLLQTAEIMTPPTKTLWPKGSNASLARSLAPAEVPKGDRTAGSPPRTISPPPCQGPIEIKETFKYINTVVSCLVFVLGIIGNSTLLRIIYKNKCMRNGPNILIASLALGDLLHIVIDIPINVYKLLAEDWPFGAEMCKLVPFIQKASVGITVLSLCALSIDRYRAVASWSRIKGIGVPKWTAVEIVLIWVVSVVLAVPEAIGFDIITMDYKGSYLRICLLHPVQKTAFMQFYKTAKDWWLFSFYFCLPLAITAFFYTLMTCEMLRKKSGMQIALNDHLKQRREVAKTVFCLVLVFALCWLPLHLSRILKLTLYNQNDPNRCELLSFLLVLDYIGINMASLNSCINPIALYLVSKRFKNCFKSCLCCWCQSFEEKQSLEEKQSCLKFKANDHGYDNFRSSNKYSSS
How it was run: (§1)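 Membranes from cultured CHO-K1 cells expressing cloned human ETB receptor, incubated with [125I]ET-3 alone or with increasing unlabelled ligand concentrations, 37 °C, 2 h. Filtration separated bound from free ligand; gamma counting. Nonspecific binding measured with 100 nM unlabelled ET-3. One-site nonlinear least-squares fit of specific binding. IC50 from single competition experiments, triplicate points.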

[2] = target: T2, Endothelin-1 receptor (Homo sapiens, UniProt P25101); experiment: Antagonistic activity against human Endothelin A receptor expressed in LtK; format: functional
T2 sequence (P25101 whole entry): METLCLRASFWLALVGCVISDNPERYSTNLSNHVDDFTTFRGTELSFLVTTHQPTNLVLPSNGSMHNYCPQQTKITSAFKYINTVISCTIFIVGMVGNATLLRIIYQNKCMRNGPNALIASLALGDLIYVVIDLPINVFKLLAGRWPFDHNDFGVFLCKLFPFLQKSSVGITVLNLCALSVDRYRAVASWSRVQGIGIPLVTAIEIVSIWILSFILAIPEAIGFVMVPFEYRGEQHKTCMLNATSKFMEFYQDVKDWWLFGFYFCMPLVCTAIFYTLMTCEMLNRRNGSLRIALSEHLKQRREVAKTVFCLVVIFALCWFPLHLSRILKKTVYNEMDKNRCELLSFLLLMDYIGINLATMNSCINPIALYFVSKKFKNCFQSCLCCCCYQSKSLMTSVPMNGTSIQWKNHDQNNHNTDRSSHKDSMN

[3] = target: T3, Endothelin receptor type B (Rattus norvegicus, UniProt P21451); experiment: Tested for antagonistic activity against Endothelin B receptor in the rat cerebellum.; format: functional, tissue-based
T3 sequence (P21451 whole entry): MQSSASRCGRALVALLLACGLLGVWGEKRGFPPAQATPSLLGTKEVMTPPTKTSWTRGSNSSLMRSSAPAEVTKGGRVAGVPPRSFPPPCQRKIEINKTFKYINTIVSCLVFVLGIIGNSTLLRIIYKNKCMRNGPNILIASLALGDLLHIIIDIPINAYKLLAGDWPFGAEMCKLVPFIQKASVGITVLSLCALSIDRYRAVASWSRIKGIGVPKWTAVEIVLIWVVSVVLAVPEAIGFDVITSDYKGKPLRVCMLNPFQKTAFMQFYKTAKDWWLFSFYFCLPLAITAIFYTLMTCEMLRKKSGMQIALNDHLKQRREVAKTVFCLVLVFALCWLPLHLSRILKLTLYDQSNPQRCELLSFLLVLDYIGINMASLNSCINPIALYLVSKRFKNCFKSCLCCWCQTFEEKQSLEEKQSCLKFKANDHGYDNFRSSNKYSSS

[4] = target: T1, Endothelin receptor type B; experiment: Tested for antagonistic activity against Endothelin B receptor in human (CHO expressed).; format: functional; how it was run: as §1

| Structure (SMILES) | IC50 [1] | IC50 [2] | IC50 [3] | IC50 [4] |
| --- | --- | --- | --- | --- |
| O=C1OC(O)(c2ccccc2)C(Cc2ccccc2)=C1c1ccc2c(c1)OCO2 (stereo unspecified) | – | – | 22 µM | 30 µM |
| COc1ccc(CC2=C(c3ccc(C)cc3)C(=O)OC2(O)c2ccc(OC)cc2)cc1 (stereo unspecified) | > 2.7 µM | – | – | – |
| Cc1ccc(C2(O)OC(=O)C(c3ccc4c(c3)OCO4)=C2Cc2ccccc2)cc1 (stereo unspecified) | – | – | 4.5 µM | > 25 µM |
| COc1ccc(C2(O)OC(=O)C(c3ccc4c(c3)OCO4)=C2Cc2ccccc2)cc1 (stereo unspecified) [PD-155080] | – | – | 0.5 µM | 4.55 µM |
| COc1ccc(C2(O)OC(=O)C(c3ccc4c(c3)OCO4)=C2Cc2ccc(Cl)cc2)cc1 (stereo unspecified) | > 2.5 µM | – | – | – |
| COc1ccc(CC2=C(c3ccc(Cl)cc3)C(=O)OC2(O)c2ccc(OC)cc2)cc1 (stereo unspecified) | > 2.5 µM | – | – | – |
| O=C1OC(O)(c2ccc(Cl)c(Cl)c2)C(Cc2ccccc2)=C1c1ccc2c(c1)OCO2 (stereo unspecified) | > 25 µM | – | – | – |
| COc1ccc(CC2=C(c3ccc(OC)cc3)C(=O)OC2(O)c2ccc(OC)cc2)cc1 (stereo unspecified) | > 2.5 µM | – | – | – |

Results, then the molecule that gave them:

| IC50 [1] | IC50 [2] | IC50 [3] | IC50 [4] | Structure (SMILES) |
| --- | --- | --- | --- | --- |
| > 2.5 µM | 0.17 µM | – | – | COc1ccc(CC2=C(c3ccc(Cl)c(Cl)c3)C(=O)OC2(O)c2ccc(OC)cc2)cc1 (stereo unspecified) |
| 1.14 µM | 0.0024 µM | – | – | COc1ccc(C2(O)OC(=O)C(c3ccc4c(c3)OCO4)=C2Cc2ccc(OC)c(C)c2)cc1 (stereo unspecified) |
| 27 µM | – | 5.2 µM | – | O=C1OC(O)(c2ccc(Cl)cc2)C(Cc2ccccc2)=C1c1ccc2c(c1)OCO2 (stereo unspecified) |
| 1.55 µM | – | – | – | COc1ccc(CC2=C(c3ccc4c(c3)OCO4)C(=O)OC2(O)c2ccc(OC)cc2)cc1 (stereo unspecified) |
| 0.39 µM | 0.051 µM | 4.5 µM | – | COc1ccc(C2(O)OC(=O)C(c3ccc4c(c3)OCO4)=C2Cc2ccc(C)cc2)cc1 (stereo unspecified) |
| 1.75 µM | 0.012 µM | – | – | COc1ccc(C2(O)OC(=O)C(c3ccc4c(c3)OCO4)=C2Cc2ccccc2)cc1C (stereo unspecified) |
| > 2.5 µM | – | – | – | COc1ccc(CC2=C(c3ccccc3)C(=O)OC2(O)c2ccc(OC)cc2)cc1 (stereo unspecified) |
| 0.417 µM | 0.00031 µM | – | – | COc1ccc(C(=O)/C(Cc2cc(OC)c(OC)c(OC)c2)=C(\C(=O)O)c2ccc3c(c2)OCO3)cc1 [PD-156707 SODIUM] |

From ChEMBL document CHEMBL1128292, “Discovery of a novel series of orally active non-peptide endothelin-A (ETA) receptor-selective antagonists” (J Med Chem, 1995)
